Reference: ChEMBL document CHEMBL5724801, “EUbOPEN Chemogenomics Library - Multiplex” (2024)
Where “and” joins values, the source holds several entries; their conditions need not be identical. Equal values may be shown once.

Legend:
U2OS = assay: Multiplex assay against U2OS; type: toxicity, cell-based; details: human
Outline: (§1)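 Phenotypes for tubulin, mitochondrial mass and membrane permeability are expressed as per cents of healthy-nucleus cells. Cells were stained live at seeding with Hoechst33342, BioTracker Green Microtubule Cytoskeleton Dye, MitoTracker Red and Annexin V Alexa Fluor 680, then imaged after compound addition on a CQ1 microscope at 37°C and 5% CO2. Machine-learning gating in CellPathfinder separated Hoechst high-intensity objects from normal cells, divided normal cells by nuclear state (healthy, pyknosed, fragmented) and divided pyknosed cells into mitotic or apoptotic.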

HEK-293T = assay: Multiplex assay against HEK293T; type: toxicity, cell-based; details: human; outline: as §1
[1] = 24 h, 1 µM, compound concentration 1 uM
[2] = 24 h, 10 µM, compound concentration 10 uM
[3] = 48 h, 1 µM, compound concentration 1 uM
[4] = 48 h, 10 µM, compound concentration 10 uM
[5] = 12 h, 1 µM, compound concentration 1 uM
[6] = 12 h, 10 µM, compound concentration 10 uM

Structure (SMILES): COc1ccc2c(c1)C(C(=O)N(Cc1ccc(N(C)C)cc1)c1ccc(C(C)C)cc1)CCC2.Cl (stereo not drawn)
- Total Cell Count (U2OS; [1]): 273 and 146
- Population Apoptotic (%) (U2OS; [2]): 71% and 86%
- Population Fragmented Nuclei (%) (U2OS; [2]): 25% and 20%
- Population Healthy Nuclei (%) (U2OS; [2]): 50% and 57%
- Population Hoechst High Intensity Objects (%) (U2OS; [2]): 2% and 9%
- Population Membrane Permeable-Phenotype (%) (U2OS; [2]): 54% and 45%
- Population Mitochondria Different-Phenotype (%) (U2OS; [2]): 42% and 53%
- Population Mitotic Cells (%) (U2OS; [2]): 28% and 13%
- Population Normal (%) (U2OS; [2]): 97% and 90%
- Population Pyknosed Nuclei (%) (U2OS; [2]): 24% and 22%
- Population Tubulin-Different-Phenotype (%) (U2OS; [2]): 49% and 48%
- Total Cell Count (U2OS; [2]): 224 and 115
- Population Apoptotic (%) (U2OS; [3]): 80% and 93%
- Population Fragmented Nuclei (%) (U2OS; [3]): 21% and 17%
- Population Healthy Nuclei (%) (U2OS; [3]): 65% and 73%
- Population Hoechst High Intensity Objects (%) (U2OS; [3]): 2% and 3%
- Population Membrane Permeable-Phenotype (%) (U2OS; [3]): 10% and 6%
- Population Mitochondria Different-Phenotype (%) (U2OS; [3]): 5% and 4%
- Population Normal (%) (U2OS; [3]): 97% and 96%
- Population Pyknosed Nuclei (%) (U2OS; [3]): 13% and 8%
- Population Tubulin-Different-Phenotype (%) (U2OS; [3]): 3% and 2%
- Total Cell Count (U2OS; [3]): 369 and 203
- Population Apoptotic (%) (U2OS; [4]): 73% and 92%
- Population Fragmented Nuclei (%) (U2OS; [4]): 21% and 26%
- Population Healthy Nuclei (%) (U2OS; [4]): 47% and 49%
- Population Hoechst High Intensity Objects (%) (U2OS; [4]): 3% and 8%
- Population Membrane Permeable-Phenotype (%) (U2OS; [4]): 43%
- Population Mitochondria Different-Phenotype (%) (U2OS; [4]): 26% and 36%
- Population Normal (%) (U2OS; [4]): 96% and 91%
- Population Pyknosed Nuclei (%) (U2OS; [4]): 30% and 24%
- Population Tubulin-Different-Phenotype (%) (U2OS; [4]): 31% and 42%
- Total Cell Count (U2OS; [4]): 265 and 126
- Population Apoptotic (%) (HEK-293T; [5]): 30% and 43%
- Population Fragmented Nuclei (%) (HEK-293T; [5]): 6% and 5%
- Population Healthy Nuclei (%) (HEK-293T; [5]): 80% and 79%
- Population Hoechst High Intensity Objects (%) (HEK-293T; [5]): 7% and 4%
- Population Membrane Permeable-Phenotype (%) (HEK-293T; [5]): 0%
- Population Mitochondria Different-Phenotype (%) (HEK-293T; [5]): 39% and 61%
- Population Mitotic Cells (%) (HEK-293T; [5]): 70% and 56%
- Population Normal (%) (HEK-293T; [5]): 92% and 95%
- Population Pyknosed Nuclei (%) (HEK-293T; [5]): 13% and 14%
- Population Tubulin-Different-Phenotype (%) (HEK-293T; [5]): 27% and 23%
- Total Cell Count (HEK-293T; [5]): 413 and 330
- Population Apoptotic (%) (HEK-293T; [6]): 60% and 63%
- Population Fragmented Nuclei (%) (HEK-293T; [6]): 9% and 4%
- Population Healthy Nuclei (%) (HEK-293T; [6]): 78% and 77%
- Population Hoechst High Intensity Objects (%) (HEK-293T; [6]): 10% and 6%
- Population Membrane Permeable-Phenotype (%) (HEK-293T; [6]): 0%
- Population Mitochondria Different-Phenotype (%) (HEK-293T; [6]): 60% and 75%
- Population Mitotic Cells (%) (HEK-293T; [6]): 39% and 36%
- Population Normal (%) (HEK-293T; [6]): 89% and 93%
- Population Pyknosed Nuclei (%) (HEK-293T; [6]): 11% and 17%
- Population Tubulin-Different-Phenotype (%) (HEK-293T; [6]): 64% and 57%
- Total Cell Count (HEK-293T; [6]): 383 and 361
- Population Apoptotic (%) (HEK-293T; [1]): 31% and 60%
- Population Fragmented Nuclei (%) (HEK-293T; [1]): 9% and 7%
- Population Healthy Nuclei (%) (HEK-293T; [1]): 81% and 79%
- Population Hoechst High Intensity Objects (%) (HEK-293T; [1]): 3% and 6%
- Population Membrane Permeable-Phenotype (%) (HEK-293T; [1]): 0%
- Population Mitochondria Different-Phenotype (%) (HEK-293T; [1]): 20% and 33%
- Population Mitotic Cells (%) (HEK-293T; [1]): 68% and 40%
- Population Normal (%) (HEK-293T; [1]): 96% and 93%
- Population Pyknosed Nuclei (%) (HEK-293T; [1]): 8% and 13%
- Population Tubulin-Different-Phenotype (%) (HEK-293T; [1]): 13% and 11%
- Total Cell Count (HEK-293T; [1]): 567 and 399
- Population Apoptotic (%) (HEK-293T; [2]): 35% and 45%
- Population Fragmented Nuclei (%) (HEK-293T; [2]): 9% and 7%
- Population Healthy Nuclei (%) (HEK-293T; [2]): 73% and 76%
- Population Hoechst High Intensity Objects (%) (HEK-293T; [2]): 10% and 6%
- Population Membrane Permeable-Phenotype (%) (HEK-293T; [2]): 1% and 0%
- Population Mitochondria Different-Phenotype (%) (HEK-293T; [2]): 51% and 60%
- Population Mitotic Cells (%) (HEK-293T; [2]): 64% and 55%
- Population Normal (%) (HEK-293T; [2]): 89% and 93%
- Population Pyknosed Nuclei (%) (HEK-293T; [2]): 17% and 16%
- Population Tubulin-Different-Phenotype (%) (HEK-293T; [2]): 70% and 60%
- Total Cell Count (HEK-293T; [2]): 409 and 389
- Population Apoptotic (%) (HEK-293T; [3]): 20% and 46%
- Population Fragmented Nuclei (%) (HEK-293T; [3]): 12%
- Population Healthy Nuclei (%) (HEK-293T; [3]): 80% and 81%
- Population Hoechst High Intensity Objects (%) (HEK-293T; [3]): 1% and 4%
- Population Membrane Permeable-Phenotype (%) (HEK-293T; [3]): 1% and 0%
- Population Mitochondria Different-Phenotype (%) (HEK-293T; [3]): 10% and 17%
- Population Mitotic Cells (%) (HEK-293T; [3]): 79% and 53%
- Population Normal (%) (HEK-293T; [3]): 98% and 95%
- Population Pyknosed Nuclei (%) (HEK-293T; [3]): 6%
- Population Tubulin-Different-Phenotype (%) (HEK-293T; [3]): 10% and 15%
- Total Cell Count (HEK-293T; [3]): 968 and 631
- Population Apoptotic (%) (HEK-293T; [4]): 59% and 36%
- Population Fragmented Nuclei (%) (HEK-293T; [4]): 15% and 11%
- Population Healthy Nuclei (%) (HEK-293T; [4]): 75% and 79%
- Population Hoechst High Intensity Objects (%) (HEK-293T; [4]): 9% and 3%
- Population Membrane Permeable-Phenotype (%) (HEK-293T; [4]): 6% and 2%
- Population Mitochondria Different-Phenotype (%) (HEK-293T; [4]): 25% and 24%
- Population Mitotic Cells (%) (HEK-293T; [4]): 40% and 63%
- Population Normal (%) (HEK-293T; [4]): 90% and 96%
- Population Pyknosed Nuclei (%) (HEK-293T; [4]): 9% and 8%
- Population Tubulin-Different-Phenotype (%) (HEK-293T; [4]): 53% and 50%
- Total Cell Count (HEK-293T; [4]): 558 and 482
